Results taken from ChEMBL document CHEMBL4382218, “Design, synthesis and antifungal evaluation of borrelidin derivatives” (Bioorg Med Chem, 2018).
Activity calls are given as the source filed them.

What was measured:
Type in all cases: functional, organism-based
Aspergillus fumigatus = test: Antifungal activity against Aspergillus fumigatus CCTCC AF 93048 at 100 ug/ml after 48 hrs by micro broth dilution method
Method in brief: (§1)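 Broth microdilution in RPMI-1640 (NaHCO3, MOPS, pH 7.0). Compounds are dissolved in DMSO and serially diluted 2-fold to eight concentrations, with stocks of […]. Fungal inocula are 2 × 10³ cfu/mL. Plates are incubated 48 h at 28 °C. The MIC is the lowest concentration with no turbidity, and the highest concentration tested is 100 μg/mL.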

Candida parapsilosis = test: Antifungal activity against Candida parapsilosis ATCC 22019 at 100 ug/ml after 48 hrs by micro broth dilution method; method in brief: as §1
Candida albicans = test: Antifungal activity against Candida albicans ATCC MYA-2876 at 100 ug/ml after 48 hrs by micro broth dilution method; method in brief: as §1

Measured: Activity

COc1ccc(CCNC(=O)[C@@H]2CCC[C@H]2[C@@H]2C/C=C/C=C(/C#N)[C@H](O)[C@@H](C)C[C@H](C)C[C@H](C)C[C@H](C)[C@@H](O)CC(=O)O2)cc1
inactive: all assays above

COC(=O)[C@@H](CCSC)NC(=O)[C@@H]1CCC[C@H]1[C@@H]1C/C=C/C=C(/C#N)[C@H](O)[C@@H](C)C[C@H](C)C[C@H](C)C[C@H](C)[C@@H](O)CC(=O)O1
inactive: all assays above

CCC(=O)NNC(=O)[C@@H]1CCC[C@H]1[C@@H]1C/C=C/C=C(/C#N)[C@H](O)[C@@H](C)C[C@H](C)C[C@H](C)C[C@H](C)[C@@H](O)CC(=O)O1
inactive: all assays above

C[C@@H]1C[C@H](C)C[C@H](C)[C@@H](O)CC(=O)O[C@H]([C@@H]2CCC[C@H]2C(=O)OCCN2CCNCC2)C/C=C/C=C(/C#N)[C@H](O)[C@@H](C)C1
inactive: all assays above

C[C@@H]1C[C@H](C)C[C@H](C)[C@@H](O)CC(=O)O[C@H]([C@@H]2CCC[C@H]2C(=O)OCCN2CCN(Cc3ccccc3)CC2)C/C=C/C=C(/C#N)[C@H](O)[C@@H](C)C1
inactive: all assays above

C[C@@H]1C[C@H](C)C[C@H](C)[C@@H](O)CC(=O)O[C@H]([C@@H]2CCC[C@H]2C(=O)N2CCCC2)C/C=C/C=C(/C#N)[C@H](O)[C@@H](C)C1
inactive: all assays above

Cc1ccc(CN2CCN(CCOC(=O)[C@@H]3CCC[C@H]3[C@@H]3C/C=C/C=C(/C#N)[C@H](O)[C@@H](C)C[C@H](C)C[C@H](C)C[C@H](C)[C@@H](O)CC(=O)O3)CC2)cc1
inactive: all assays above

COc1ccc2[nH]cc(CCNC(=O)[C@@H]3CCC[C@H]3[C@@H]3C/C=C/C=C(/C#N)[C@H](O)[C@@H](C)C[C@H](C)C[C@H](C)C[C@H](C)[C@@H](O)CC(=O)O3)c2c1
inactive: all assays above

C[C@@H]1C[C@H](C)C[C@H](C)[C@@H](O)CC(=O)O[C@H]([C@@H]2CCC[C@H]2C(=O)OCCN2CCN(C(=O)OC(C)(C)C)CC2)C/C=C/C=C(/C#N)[C@H](O)[C@@H](C)C1
inactive: all assays above

C[C@@H]1C[C@H](C)C[C@H](C)[C@@H](O)CC(=O)O[C@H]([C@@H]2CCC[C@H]2C(=O)OCCN2CCN(Cc3ccc(Cl)cc3)CC2)C/C=C/C=C(/C#N)[C@H](O)[C@@H](C)C1
inactive: all assays above

CC(=O)CN1CCN(CCOC(=O)[C@@H]2CCC[C@H]2[C@@H]2C/C=C/C=C(/C#N)[C@H](O)[C@@H](C)C[C@H](C)C[C@H](C)C[C@H](C)[C@@H](O)CC(=O)O2)CC1
inactive: all assays above

COc1ccc(N2CCN(C(=O)[C@@H]3CCC[C@H]3[C@@H]3C/C=C/C=C(/C#N)[C@H](O)[C@@H](C)C[C@H](C)C[C@H](C)C[C@H](C)[C@@H](O)CC(=O)O3)CC2)cc1
inactive: all assays above

COC(=O)[C@@H](Cc1ccccc1)NC(=O)[C@@H]1CCC[C@H]1[C@@H]1C/C=C/C=C(/C#N)[C@H](O)[C@@H](C)C[C@H](C)C[C@H](C)C[C@H](C)[C@@H](O)CC(=O)O1
inactive: all assays above

C[C@@H]1C[C@H](C)C[C@H](C)[C@@H](O)CC(=O)O[C@H]([C@@H]2CCC[C@H]2C(=O)OCc2ccccn2)C/C=C/C=C(/C#N)[C@H](O)[C@@H](C)C1
inactive: all assays above

C[C@@H]1C[C@H](C)C[C@H](C)[C@@H](O)CC(=O)O[C@H]([C@@H]2CCC[C@H]2C(=O)NCCc2ccccn2)C/C=C/C=C(/C#N)[C@H](O)[C@@H](C)C1
inactive: all assays above

C[C@@H]1C[C@H](C)C[C@H](C)[C@@H](O)CC(=O)O[C@H]([C@@H]2CCC[C@H]2C(=O)OCCN2CCN(Cc3ccc(F)cc3)CC2)C/C=C/C=C(/C#N)[C@H](O)[C@@H](C)C1
inactive: all assays above

C[C@@H]1C[C@H](C)C[C@H](C)[C@@H](O)CC(=O)O[C@H]([C@@H]2CCC[C@H]2C(=O)NCc2ccccc2)C/C=C/C=C(/C#N)[C@H](O)[C@@H](C)C1
inactive: all assays above

C[C@@H]1C[C@H](C)C[C@H](C)[C@@H](O)CC(=O)O[C@H]([C@@H]2CCC[C@H]2C(=O)OCC2CC2)C/C=C/C=C(/C#N)[C@H](O)[C@@H](C)C1
inactive: all assays above

C[C@@H]1C[C@H](C)C[C@H](C)[C@@H](O)CC(=O)O[C@H]([C@@H]2CCC[C@H]2C(=O)OCCc2ccccc2)C/C=C/C=C(/C#N)[C@H](O)[C@@H](C)C1
inactive: all assays above

C[C@@H]1C[C@H](C)C[C@H](C)[C@@H](O)CC(=O)O[C@H]([C@@H]2CCC[C@H]2C(=O)N2CCNCC2)C/C=C/C=C(/C#N)[C@H](O)[C@@H](C)C1
inactive: all assays above

C[C@@H]1C[C@H](C)C[C@H](C)[C@@H](O)CC(=O)O[C@H]([C@@H]2CCC[C@H]2C(=O)OCCN2CCN(C(=O)OCc3ccccc3)CC2)C/C=C/C=C(/C#N)[C@H](O)[C@@H](C)C1
inactive: all assays above

CCCCCN(CCCC)C(=O)[C@@H]1CCC[C@H]1[C@@H]1C/C=C/C=C(/C#N)[C@H](O)[C@@H](C)C[C@H](C)C[C@H](C)C[C@H](C)[C@@H](O)CC(=O)O1
inactive: all assays above

C[C@@H]1C[C@H](C)C[C@H](C)[C@@H](O)CC(=O)O[C@H]([C@@H]2CCC[C@H]2C(=O)N2CCCCC2)C/C=C/C=C(/C#N)[C@H](O)[C@@H](C)C1
inactive: all assays above

C[C@@H]1C[C@H](C)C[C@H](C)[C@@H](O)CC(=O)O[C@H]([C@@H]2CCC[C@H]2C(=O)OCCN2CCN(Cc3ccc([N+](=O)[O-])cc3)CC2)C/C=C/C=C(/C#N)[C@H](O)[C@@H](C)C1
inactive: all assays above

C[C@@H]1C[C@H](C)C[C@H](C)[C@@H](O)CC(=O)O[C@H]([C@@H]2CCC[C@H]2C(=O)OCCN2CCN(Cc3ccc(Br)cc3)CC2)C/C=C/C=C(/C#N)[C@H](O)[C@@H](C)C1
inactive: all assays above

C[C@@H]1C[C@H](C)C[C@H](C)[C@@H](O)CC(=O)O[C@H]([C@@H]2CCC[C@H]2C(=O)OCCN2CCN(Cc3ccc4ccccc4c3)CC2)C/C=C/C=C(/C#N)[C@H](O)[C@@H](C)C1
inactive: all assays above

CC(=O)N1CCN(CCOC(=O)[C@@H]2CCC[C@H]2[C@@H]2C/C=C/C=C(/C#N)[C@H](O)[C@@H](C)C[C@H](C)C[C@H](C)C[C@H](C)[C@@H](O)CC(=O)O2)CC1
inactive: all assays above

C[C@@H]1C[C@H](C)C[C@H](C)[C@@H](O)CC(=O)O[C@H]([C@@H]2CCC[C@H]2C(=O)N2CCN(Cc3ccccc3)CC2)C/C=C/C=C(/C#N)[C@H](O)[C@@H](C)C1
inactive: all assays above

COC(=O)[C@@H](Cc1cnc[nH]1)NC(=O)[C@@H]1CCC[C@H]1[C@@H]1C/C=C/C=C(/C#N)[C@H](O)[C@@H](C)C[C@H](C)C[C@H](C)C[C@H](C)[C@@H](O)CC(=O)O1
inactive: all assays above

COC(=O)[C@@H](Cc1c[nH]c2ccccc12)NC(=O)[C@@H]1CCC[C@H]1[C@@H]1C/C=C/C=C(/C#N)[C@H](O)[C@@H](C)C[C@H](C)C[C@H](C)C[C@H](C)[C@@H](O)CC(=O)O1
inactive: all assays above

C[C@@H]1C[C@H](C)C[C@H](C)[C@@H](O)CC(=O)O[C@H]([C@@H]2CCC[C@H]2C(=O)N2CCN(C)CC2)C/C=C/C=C(/C#N)[C@H](O)[C@@H](C)C1
inactive: all assays above

C[C@@H]1C[C@H](C)C[C@H](C)[C@@H](O)CC(=O)O[C@H]([C@@H]2CCC[C@H]2C(=O)OCCN2CCN(C(=O)c3ccccc3)CC2)C/C=C/C=C(/C#N)[C@H](O)[C@@H](C)C1
inactive: all assays above

COC(=O)[C@@H](CC(C)C)NC(=O)[C@@H]1CCC[C@H]1[C@@H]1C/C=C/C=C(/C#N)[C@H](O)[C@@H](C)C[C@H](C)C[C@H](C)C[C@H](C)[C@@H](O)CC(=O)O1
inactive: all assays above

C[C@@H]1C[C@H](C)C[C@H](C)[C@@H](O)CC(=O)O[C@H]([C@@H]2CCC[C@H]2C(=O)OCCN2CCN(Cc3ccc(F)cc3F)CC2)C/C=C/C=C(/C#N)[C@H](O)[C@@H](C)C1
inactive: all assays above
